# Entries after “also recorded” stand apart in the source; their conditions may differ.
# Tests used:
# [1] = system: primary mouse mammary epithelial cells (MECs) organoids; experiment: 3D organoid model of normal mammary growth and branching morphogenesis; format: cell-based; conditions: for organoids killed: 3D branching assay; for delay in branching morphogenesis: single agent
# Summary of the method: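 Primary mouse mammary epithelial cells embedded in Matrigel and stimulated to branch with FGF2. Test compound and/or ZnSO4, or vehicle, added from 48 h. At 144 h, organoids stained with Hoechst (nuclei), calcein AM (live) and SYTOX Orange (dead), then imaged.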
# [2] = system: untransformed mouse MECs and MCF-10A cells, in comparison to MCF-7 cells; experiment: intracellular Zn^2+ by FluoZin-3, comparison of zinc interactors; format: cell-based; conditions: 3 h, absence of exogenous Zn^2+
# [3] = system: transformed and untransformed cells; experiment: cell viability; format: cell-based; conditions: 48 h; ATP quantification
# [4] = system: transformed and untransformed cell types; format: cell-based; conditions: ZNA (30 μM) or clioquinol (30 μM) with ZnSO4; propidium iodide
# [5] = system: a variety of cancer cell lines; conditions: read-out: IC50s; cited from earlier work
# [6] = system: MCF-10A and MCF-7 cells; experiment: evaluation of focused library; format: cell-based, human; conditions: MCF-7 versus MCF-10A; listed as compound 4
# Summary of the method: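 MCF-7 breast cancer and untransformed MCF-10A mammary epithelial cells were given a range of test compound concentrations to generate dose–response curves. MCF-7 EC50 was the mean of three replicates. ΔAUC was the difference in area under the curve between MCF-7 and MCF-10A.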
# [7] = system: malignant pleural effusion cells (PE1005339); experiment: 12-point dose–response assay in malignant pleural effusion cells; format: cell-based, human; conditions: PE1005339 tumor cells; 12-point dose–response; 4 days
# Summary of the method: (§1)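 Dose–response after 4 days of treatment in immortalized primary human mammary epithelial cells (hTERT-HMEC) or in primary metastatic, chemoresistant breast cancer cells from a patient's malignant pleural effusion. A 12-point series is stated for the effusion cells. Mean and SD of three replicates.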
# [8] = system: hTERT-HMEC; experiment: dose–response assay in immortalized mammary epithelial cells; format: cell-based, human; conditions: therapeutic window; hTERT-HMEC per Figure 2C; 4 days
# Summary of the method: as §1
# [9] = system: MCF-7, T47D, and MDA-MB231 breast cancer cell lines; experiment: dose–response assays in breast cancer cell lines; format: cell-based, human; conditions: malignant cell lines; 5 days
# Summary of the method: (§2)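 Viability dose–response after 5 days of treatment in untransformed MCF-10A cells and in MCF-7, T47D and MDA-MB-231 breast cancer lines. Mean and SD of three replicates.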
# [10] = system: MCF-10A; experiment: dose–response assay in untransformed mammary epithelial cell line; format: cell-based, human; conditions: 5 days
# Summary of the method: as §2
# [11] = system: cancer cells; experiment: long-term colony formation after 24 h treatment; format: cell-based, human; conditions: 24 h treatment then 3 weeks without compound
# Summary of the method: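 Cells were exposed to test compound for 24 h, then grown in compound-free medium for 21 days. Colonies were stained with crystal violet and quantified, and the mean and standard deviation of four replicates were reported.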
# [12] = system: MCF-10A cells; experiment: long-term colony formation after 24 h treatment; format: cell-based, human; conditions: 24 h treatment then 3 weeks without compound
# Summary of the method: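 Cells treated 24 h, then cultured 21 days in compound-free medium. Surviving colonies stained with crystal violet and quantified. Mean and SD of four replicates.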
# [13] = system: metal trafficking genes in MCF-7 cells; experiment: RT-PCR of metal trafficking gene induction; format: cell-based, human; conditions: ZNA 30 μM, 3 or 24 h, normalized to GAPDH
# Summary of the method: (§3)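 Real-time PCR of metal trafficking gene induction after 3 or 24 h exposure to test compound at 30 μM, run in quadruplicate.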
# [14] = system: metal trafficking genes in MCF-10A cells; experiment: RT-PCR of metal trafficking gene induction; format: cell-based, human; conditions: ZNA 30 μM, 3 or 24 h, normalized to GAPDH
# Summary of the method: as §3
# [15] = system: MCF-7 cells; experiment: intracellular Zn^2+ by FluoZin-3 and flow cytometry; format: cell-based, human
# Summary of the method: (§4)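 Intracellular free Zn2+ measured by FluoZin-3 staining and flow cytometry after 1, 3, 24 or 48 h of treatment with test compound, with or without ZnSO4. For MCF-7, an extra 24 h arm included actinomycin D to block transcription. Mean and SEM of three replicates, compared with control.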
# [16] = system: MCF-10A cells; experiment: as above; format: cell-based, human
# Summary of the method: as §4
# [17] = system: MCF-10 and MCF-7 cell lines; experiment: cell viability; format: cell-based, human
# Summary of the method: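 Test compound combined with exogenously added transition metal ions. Viability read as cellular ATP content after 24 h of treatment. Mean and SEM of three replicates, each normalized to its respective control.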
# [18] = system: MCF-7 cells; experiment: total cellular Zn^2+ by ICP-AES; format: cell-based, human; conditions: 3 h, ZNA or ZNA/ZnSO4
# Summary of the method: (§5)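 Total cellular zinc determined by inductively coupled plasma atomic emission spectroscopy after 3 h treatment with test compound alone or together with ZnSO4.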
# [19] = system: MCF-10A cells; experiment: total cellular Zn^2+ by ICP-AES; format: cell-based, human; conditions: cotreatment with Zn^2+
# Summary of the method: as §5
# [20] = system: MCF-7 cells; experiment: cell death by propidium iodide staining and flow cytometry; format: cell-based, human; conditions: cotreatment with ZnSO4, within 24 h
# Summary of the method: (§6)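 Cells treated 24 h with test compound combined with ZnSO4, then stained with propidium iodide and analysed by flow cytometry. Mean and SEM of three replicates, normalized to the control sample.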
# [21] = system: MCF-10A; experiment: as above; format: cell-based, human
# Summary of the method: as §6
# [22] = system: MCF-7 cells; experiment: cellular proliferation by EdU incorporation; format: cell-based, human; conditions: 6 h
# Summary of the method: (§7)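 Proliferation measured as percent EdU incorporation after 6 h with test compound (30 μM) and/or ZnSO4 (30 μM). Mean and SEM of three experimental replicates; compared against control.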
# [23] = system: MCF-10A cells; experiment: cellular proliferation by EdU incorporation; format: cell-based, human; conditions: 6 h
# Summary of the method: as §7
# [24] = system: caspase 3/7, 8, or 9 activity in T47D, MDA-MB-231, and MCF-10A; experiment: quantification of caspase activity; format: cell-based, human; conditions: 6 or 72 h
# Summary of the method: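 Caspase activity quantified after 6 or 72 h exposure to test compound with ZnSO4; staurosporine used as positive control. Mean and SD of three replicates.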
# [25] = system: MCF-7 cells; experiment: FluoZin-3 and LysoTracker colocalization; format: cell-based, human; conditions: ZNA (30 μM) and ZnSO4 (30 μM), 2 h
# Summary of the method: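 Cells exposed 2 h to test compound (30 μM) and/or ZnSO4 (30 μM). Costained with FluoZin-3 (zinc), LysoTracker (lysosomes) and Hoechst, then imaged by fluorescence microscopy. Overlap of FluoZin-3 and LysoTracker signals quantified.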
# [26] = system: cytosolic cathepsin in MCF-7 cells; experiment: cytosolic cathepsin activity / cytoplasmic fractionation; format: cell-based, human
# Summary of the method: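 Cells given test compound plus ZnSO4 for 6 h. Cytoplasmic cathepsin activity then measured with an enzymatic assay and expressed as mean activity relative to control. SEM of three experimental replicates.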
# [27] = system: PyMT primary tumor organoids; experiment: 3D primary tumor organoid culture; format: cell-based; conditions: 144 h
# Summary of the method: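 PyMT mouse tumor cells embedded as organoids in Matrigel and cultured 144 h. Test compound and/or ZnSO4, or vehicle, present from 48 h to the end. Final staining with Hoechst, calcein AM (live) and SYTOX Orange (dead), then imaged.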
# [28] = system: MT1 and MT2 in renal and hepatic tissue; experiment: RT-PCR of metallothionein expression in tissue of treated mice; format: in vivo; conditions: 100 mg/kg intraperitoneal, nontumor bearing FVB/NJ mice
# Summary of the method: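 Nontumor-bearing FVB/NJ mice received 100 mg/kg test compound intraperitoneally or vehicle, and were sampled 3 or 24 h later. MT1 and MT2 expression in kidney and liver was measured by real-time PCR, normalised to β-actin and expressed relative to controls.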
# [29] = system: PyMT mammary tumors; experiment: transplanted PyMT mouse mammary tumor model; format: in vivo
# Summary of the method: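 PyMT-expressing mouse mammary cells were transplanted into the fat pads of 3-week-old female FVB mice. Tumour-bearing mice were assigned to four groups for 21 days: test compound 100 mg/kg i.p. once daily, 25 mM ZnSO4 continuously in drinking water, both, or PBS i.p. once daily. Mice were euthanised at 2 cm tumour diameter, and Kaplan–Meier survival analysis was used.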
# [30] = system: primary metastatic tumor cells derived from malignant pleural effusions (PEs) of breast cancer patients; conditions: 10 μM; PE cells; cited from earlier work
# [31] = system: immortalized human mammary epithelial cells (hTERT-HMEC); conditions: 10 μM; cited from earlier work
# [32] = system: epidermal growth factor (EGF)-stimulated DNA synthesis; conditions: cited from earlier work
compound,measurement,setting,value
Oc1c(I)cc(Cl)c2cccnc12 [clioquinol],organoids killed,[1]; compound alone,100%
same,organoids killed,[1]; with ZnSO4,100%
same,intracellular Zn^2+ levels (FluoZin-3),[2],increase in intracellular Zn^2+
same,toxicity of combination with ZnSO4,[3],toxic to both transformed and untransformed cells
same,"cytotoxic effect of combination with ZnSO4, time-course",[4],cytotoxic toward all cell types tested
same,IC50,[5],5 to 50 µM
O=S(=O)([O-])[O-].[Zn+2] [ZnSO4],delay in branching morphogenesis,[1],24 h
"COc1ccc(-c2c(Cc3ccccc3)[nH]/c(=N\C(=O)c3ccccc3F)n2C)cc1 [ZNA, zinaamidole A]","potency and selectivity (EC50 in MCF-7, ΔAUC between MCF-7 and MCF-10A)",[6],significant increase in potency and selectivity; also recorded: greatest balance of potency and selectivity
same,EC50,[7],4.12 µM
same,IC50,[8],> 100 µM
same,cell viability,[9],decreased cell viability
same,sensitivity (cell viability),[10],reduced sensitivity
same,long-term proliferative potential (colonies),[11],significantly affected long-term proliferative potential
same,effect on long-term proliferative potential (colonies),[12],greatly attenuated
same,metal trafficking gene expression,[13],75 fold
same,metal trafficking gene expression,[14],5 fold
same,intracellular Zn^2+ on cotreatment with Actinomycin D versus ZNA-alone,"[15]; 24 h, with ACTD",statistically significant increase
same,increase in FluoZin-3 fluorescence (intracellular Zn^2+),"[15]; 48 h, no exogenous Zn^2+",13 fold
same,intracellular Zn^2+ concentration (FluoZin-3),"[15]; in the presence of 30 μM Zn^2+, 3 h",170 times
same,increase in intracellular Zn^2+ (FluoZin-3),"[16]; 48 h, no exogenous Zn^2+",2 fold
same,intracellular Zn^2+ level versus vehicle control (FluoZin-3),[16]; cotreatment with Zn^2+,less than 10 fold
same,effect on cell viability in combination with Zn^2+,"[17]; MCF-10A and MCF-7, 24 h, ATP",highly synergistic and cancer selective
same,effect on cell viability in cotreatment with Cu^2+,"[17]; MCF-10 and MCF-7, 24 h, ATP",nonselective cell death
same,"effect on cell viability with Ni, Co, and Mn compared to ZNA alone",[17]; broader series of metals,minimal changes in cell viability
same,effect on cell viability in combination with Fe^2+,"[17]; untransformed and transformed cell lines, 24 h, ATP",relatively little effect
same,total cellular Zn^2+ (ICP-AES),[18],increase in total cellular Zn^2+
same,total cellular Zn^2+ (ICP-AES),[19],below detectable levels
same,cell death,[20],> 80%
same,cell death,"[21]; ZNA alone, 24 h",unaffected
same,cell death,"[21]; combination with ZnSO4, 24 h",unaffected
same,EdU incorporation,[22]; ZNA (30 μM)/ZnSO4 (30 μM),complete block
same,EdU incorporation,[22]; ZNA alone 30 μM,only a partial reduction
same,EdU incorporation,[23]; ZNA (30 μM)/ZnSO4 (30 μM),only partially inhibiting
same,EdU incorporation,[23]; ZNA alone 30 μM,only a partial reduction
same,"caspase 3/7, 8, or 9 activity","[24]; ZNA alone, MDA-MB-231, MCF-10A",either minimal or not observed
same,"caspase 3/7, 8, or 9 activity","[24]; ZNA/ZnSO4, MDA-MB-231, MCF-10A",either minimal or not observed
same,FluoZin-3 and LysoTracker overlap,[25],significant increase
same,cytosolic cathepsin activity,"[26]; MCF-7, combination of ZNA and ZnSO4, 6 h",significant increase
same,"cytosolic cathepsins B, D, and L relative to untreated cells","[26]; MCF-7s, ZNA/ZnSO4, cytoplasmic fractionation",increase
same,organoids healthy with no visible extruding cells,"[1]; combination ZNA/ZnSO4, 144 h",Greater than 60%
same,organoids with either full or partial branching,"[1]; combination ZNA/ZnSO4, 144 h",approximately 90%
same,delay in branching morphogenesis,[1],24 h
same,organoids with strong cell extrusion phenotype,[27]; ZNA-alone,about 70%
same,organoids to which treatment was cytotoxic,[27]; ZNA/ZnSO4 cotreatment,over 80%
same,MT1 and MT2 expression versus control treated mice,[28]; 3 h,increased
same,MT1 and MT2 expression,[28]; 24 h,decreased
same,survival versus control-treated or ZnSO4-only groups,"[29]; ZNA 100 mg/kg i.p. once a day plus 25 mM ZnSO4 in drinking water, 21 days",significant survival advantage
same,"general toxicity, adverse reactions, body weight","[29]; ZNA 100 mg/kg i.p. once a day, 21 days","no general toxicity, adverse reactions, or decreases in body weight"
same,survival versus control-treated or ZnSO4-only groups,[29]; ZNA alone 100 mg/kg i.p. once a day for 21 days,significant survival advantage
same,"general toxicity, adverse reactions, body weight","[29]; combination of ZNA and ZnSO4, 21 days","no general toxicity, adverse reactions, or decreases in body weight"
same,"cytotoxic effect of combination with ZnSO4, time-course",[4],only observed in the transformed cell line
naamidine A,organoids killed,[1]; compound alone,100%
same,effect of exogenous ZnSO4 on cytotoxic effects in organoids,[1]; with exogenous ZnSO4,rescued the cytotoxic effects
same,intracellular Zn^2+ levels (FluoZin-3),[2],decreased or unchanged
same,decrease in cell viability,[30],100%
same,decrease in cell viability,[31],100%
same,inhibition of EGF-stimulated DNA synthesis,[32],submicromolar

# Source: paper PMC8489793 (ACS chemical biology, 2019)
